SMILES strings stand for the structures. The source made the active and inactive calls. The rule behind the calls is not given here.

The nature of data set [1]: Cytotoxicity against C57BL/6 mouse spleen cell assessed as cell death at 7.8 to 500 uM after 24 hrs by propidium iodide staining based flow cytometry. It counts as tissue-based. The method, boiled down:
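Spleen cells from C57BL/6 mice were dissociated, red cells lysed for 5 min (0.17 M Tris-HCl pH 7.5 : 0.16 M NH4Cl, 1:9), and cells grown in RPMI 1640 with 10% FBS and antibiotics at 5×10^5 cells/well with compounds for 24 h at 37 °C. The positive control was 0.5% Tween 20. Dead cells were stained with 10 µg/mL propidium iodide and counted by flow cytometry. Three independent experiments were run in duplicate.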

Data set [2] deals with Trypanosoma cruzi. Nature of the data set: Antitrypanosomal activity against trypomastigote form of Trypanosoma cruzi Tulahuen expressing beta galactosidase infected in rhesus monkey LLC-MK2 cells assessed as inhibition of parasite viability treated at 24 hrs post-infection measured after 4 days by CPRG based colorimetric assay. Format: functional, organism-based. A digest of the protocol:
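LLC-MK2 cells at 2×10^3/well in phenol red-free RPMI, grown 24 h, infected with 1×10^4 Tulahuen-lacZ trypomastigotes. Compound added 24 h later at 0.5–0.0035 mM (8 concentrations). After 4 days, PBS with 0.5% Triton X-100 and 100 μM CPRG added; 4 h at 37 °C, absorbance 570 nm. IC50 from three independent experiments, each in duplicate.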

Data set [3] is described as follows: Inhibition of C-terminal truncated recombinant Trypanosoma cruzi trans-sialidase assessed as decrease in substrate MuNANA hydrolysis at 1 mM preincubated with enzyme for 10 mins prior to substrate addition measured after 10 mins by continuous fluorimetric assay. A digest of the protocol: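 His-tagged 70 kDa recombinant enzyme retaining the catalytic N-terminal domain. Run in triplicate in phosphate buffer pH 7.4; enzyme and inhibitor (25 µL of 4.0 mM solution) preincubated 10 min at 26 °C. MuNANA then added to 0.1 mM final; fluorescence of released Mu read after 10 min (ex 360/em 460 nm). %I = 100×(1−Vi/V0); pyridoxal phosphate as control.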

In data set [4] the test system is Trypanosoma cruzi. Nature of the data set: Antitrypanosomal activity against amastigote form of Trypanosoma cruzi Tulahuen infected in african green monkey Vero cells assessed as decrease in number of intracellular parasites treated after removal of parasite on cell supernatant following 12 hrs of infection measured after 24 hrs by Giemsa staining based optical microscopy. It counts as functional, organism-based. The method, boiled down: (§1)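 Vero cells plated at 2×10^4/well on 8-well chamber slides; after 12 h infected with 2×10^5 trypomastigotes/well for 12 h, washed with PBS, then compound added for 24 h at 37 °C. Giemsa-stained, parasites per cell counted by light microscopy in at least 200 cells/well. Two independent experiments, each in triplicate.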

The nature of data set [5]: Inhibition of C-terminal truncated recombinant Trypanosoma cruzi trans-sialidase assessed as decrease in substrate MuNANA hydrolysis preincubated with enzyme for 10 mins prior to substrate addition measured after 10 mins by continuous fluorimetric assay.
Data set [6] deals with Trypanosoma cruzi. In words: Antitrypanosomal activity against amastigote form of Trypanosoma cruzi Tulahuen infected in african green monkey Vero cells assessed as decrease in number of intracellular parasites at 0.06 to 0.5 mM treated after removal of parasite on cell supernatant following 12 hrs of infection measured after 24 hrs by Giemsa staining based optical microscopy. It counts as functional, organism-based. The method, boiled down: as §1

In the case of `CC(=O)N[C@H]1[C@@H](OC[C@@H]2NC(=O)[C@H](CC(=O)O)NC2=O)O[C@H](CO)[C@H](O)[C@@H]1O`, the Activity entry in data set [1] was “Non-toxic”. Further, the IC50 in data set [2] came to 282 µM. The inhibition in data set [3] was found to be 25%.
`CC(=O)N[C@H]1[C@@H](OC[C@H](N)C(=O)O)O[C@H](CO)[C@H](O)[C@@H]1O`: the Activity result in data set [1] is listed as “Non-toxic”. Besides, in data set [2], the IC50 is over 500 µM. Moreover, the inhibition in data set [3] was found to be 57%.
In the case of `CC(=O)N[C@H]1[C@@H](O[C@H](C)[C@@H]2NC(=O)[C@H](CC(=O)O)NC2=O)O[C@H](CO)[C@H](O)[C@@H]1O`, the Activity result in data set [1] is “Non-toxic”; in data set [4], “Dose-dependent effect”. Also, the IC50 in data set [2] came to 124 µM. For the same molecule, the inhibition in data set [3] came out at 13%.
On to `CC(=O)N[C@H]1[C@@H](O[C@H](C)[C@H](N)C(=O)O)O[C@H](CO)[C@H](O)[C@@H]1O`, for which the Activity entry in data set [1] was “Non-toxic”. Besides, the values for the IC50 in data set [2] and in data set [5] were over 500 µM and 320 µM, respectively. The inhibition in data set [3] came to 79%.
Consider `O=C(Cn1ccnc1[N+](=O)[O-])NCc1ccccc1` [BENZNIDAZOLE], for which the result in data set [6] was Active. In addition, in data set [2], the IC50 came out at 30 µM.
